Measured values reported in ChEMBL document CHEMBL1687872, “Synthesis, molecular docking and binding studies of selective serotonin transporter inhibitors” (Eur J Med Chem, 2011).
pKi: −log10 of the molar value.

Tests used:
Oryctolagus cuniculus [1] = organism: Oryctolagus cuniculus; assay: Ratio of Ki for NET in rabbit cortical membrane to Ki for SERT in rabbit cortical membrane; type: cell membranes
Outline: (§1)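 Ratio of the radioligand-binding Ki values from rabbit membranes: DAT ([3H]WIN 35,428, striatum) or NET ([3H]nisoxetine, cortex) Ki divided by SERT ([3H]paroxetine, cortex) Ki.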

[2] = Displacement of [3H]-paroxetine from SERT in rabbit cortical membrane; type: cell membranes, Oryctolagus cuniculus
Outline: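 Competition against [3H]paroxetine (Kd 56.00 pM) on rabbit frontal cortex membranes, in duplicate, at least seven test concentrations from ethanol stocks diluted in Tris-HCl saline buffer; filtration and scintillation counting; Ki calculated by Cheng-Prusoff, mean ± s.e.m. of three independent experiments.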

[3] = Displacement of [3H]-Nisoxetine from NET in rabbit cortical membrane; type: cell membranes, Oryctolagus cuniculus
Oryctolagus cuniculus [4] = organism: Oryctolagus cuniculus; assay: Ratio of Ki for DAT in rabbit striatal membrane to Ki for SERT in rabbit cortical membrane; type: cell membranes; outline: as §1
[5] = Displacement of [3H]-WIN 35,428 from DAT in rabbit striatal membrane; type: cell membranes, Oryctolagus cuniculus, Striatum
Outline: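 Rabbit striatal membranes (0.2 mg protein) in 50 mM Tris-HCl pH 7.4, 120 mM NaCl, 5 mM KCl with 0.5–2 nM [3H]WIN 35,428 (Kd 6.1 nM), 2 h at 4 °C; dopamine defines nonspecific binding; filtration over polyethylenimine-soaked GF/C filters, scintillation counting; ≥7 concentrations; Ki via Cheng-Prusoff, mean ± s.e.m. of three experiments in duplicate.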

Row | SMILES | Ratio Ki (Oryctolagus cuniculus [1]) | pKi [2] | pKi [3] | Ratio Ki (Oryctolagus cuniculus [4]) | pKi [5]
1 | Fc1ccc(CO/N=C2/CNCCC2c2ccc(C(F)(F)F)cc2)cc1 (configuration not stated) | 96 | 7.01 | 5.03 | > 1000 | < 4.00
2 | Fc1ccc(CO/N=C2/CNCCC2c2ccc(F)cc2)cc1 (racemic) | 466 | 7.54 | 4.87 | 329 | 5.02
3 | Fc1ccc(CO/N=C2\CNCCC2c2ccc(F)cc2)cc1 (racemic) |  | 6.51 |  | 10 | 5.50
4 | Fc1ccc(C2CCNC/C2=N/OCc2ccc(C(F)(F)F)cc2)cc1 (racemic) | 198 | 7.01 | 4.71 | > 1000 | < 4.00
5 | Fc1ccc(C2CCNC/C2=N\OCc2ccc(C(F)(F)F)cc2)cc1 (racemic) |  | 6.86 |  | 45 | 5.21
6 | Fc1ccc(C2CCNC/C2=N/OCc2ccccc2Cl)cc1 (racemic) | 496 | 7.65 | 4.95 | 571 | 4.89
7 | Fc1ccc(C2CCNC/C2=N\OCc2ccccc2Cl)cc1 (racemic) |  | 7.09 |  | 47 | 5.42
8 | Fc1ccc(CO/N=C2\CNCCC2c2ccc(C(F)(F)F)cc2)cc1 (racemic) |  | 6.40 |  | 7 | 5.55
9 | FC(F)(F)c1ccc(C2CCNC/C2=N/OCc2ccccc2Cl)cc1 (racemic) | 972 | 7.99 | 5.00 | > 9000 | < 4.00
10 | FC(F)(F)c1ccc(C2CCNC/C2=N\OCc2ccccc2Cl)cc1 (racemic) |  | 7.02 |  | 43 | 5.38
11 | CNCCC(Oc1ccccc1OC)c1ccccc1 (configuration not stated) [NISOXETINE] |  |  | 8.46 |  | 
12 | Fc1ccc([C@@H]2CCNC[C@H]2COc2ccc3c(c2)OCO3)cc1 [PAROXETINE] | 258 | 9.51 | 7.10 | 2480 | 6.11
13 | CNCC[C@@H](Oc1ccc(C(F)(F)F)cc1)c1ccccc1 [R-FLUOXETINE] | 105 | 8.24 | 6.22 | 670 | 5.40
14 | Fc1ccc(C(OCCN2CCN(CCCc3ccccc3)CC2)c2ccc(F)cc2)cc1 [VANOXERINE] |  |  |  |  | 8.82
